≈ marks a conversion by molar mass, not a printed value.
How the values were obtained:
[1] = tested on: Nakaseomyces glabratus; test: Antifungal activity against Candida glabrata clinical isolate after 48 hrs by broth microdilution assay; type: functional
Summary of the method: (§1)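 Broth microdilution of DMSO stocks serially diluted in sterile water (4 to 0.0039 mg/mL). Yeasts grown on SDA at 37 °C for 24 h, suspended in double-strength PDB at 10⁵ spores/mL. Incubated at 37 °C for 48 h, then sprayed with 0.5% aqueous TTC. MIC = lowest concentration inhibiting visible growth. Ketoconazole reference.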

[2] = tested on: Candida albicans; test: Antifungal activity against Candida albicans ATCC 90028 after 48 hrs by broth microdilution assay; type: functional; details: ATCC 90028, 48 h; summary of the method: as §1
[3] = tested on: Candida tropicalis; test: Antifungal activity against Candida tropicalis NRLL Y 12968 after 48 hrs by broth microdilution assay; type: functional; details: NRLL Y 12968, 48 h; summary of the method: as §1
[4] = tested on: Pichia kudriavzevii; test: Antifungal activity against Candida krusei NRLL Y 7179 after 48 hrs by broth microdilution assay; type: functional; details: NRLL Y 7179, 48 h; summary of the method: as §1
[5] = tested on: [Candida] zeylanoides; test: Antifungal activity against Candida zeylanoides NRLL Y 1774 after 48 hrs by broth microdilution assay; type: functional; details: Dujonia zeylanoides, NRLL Y 1774, 48 h; summary of the method: as §1
[6] = tested on: Candida parapsilosis; test: Antifungal activity against Candida parapsilosis NRLL Y 12696 after 48 hrs by broth microdilution assay; type: functional; details: Lodderomyces parapsilosis, NRLL Y 12696, 48 h; summary of the method: as §1
[7] = tested on: Aspergillus flavus; test: Antifungal activity against Aspergillus flavus NRRL 980 after 72 hrs by broth microdilution assay; type: functional; details: NRRL 980, 72 h
Summary of the method: (§2)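 Compounds dissolved in DMSO, diluted in sterile distilled water from 4 to 0.0039 mg/mL. Molds grown on PDA at 25 °C for 5 days, suspended in double-strength PDB at 10⁵ spores/mL. Incubated at 25 °C for 72 h; mycelial growth read under stereo microscope. MIC = lowest concentration inhibiting visible growth. Ketoconazole reference.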

[8] = tested on: Aspergillus niger; test: Antifungal activity against Aspergillus niger ATCC 1094 after 72 hrs by broth microdilution assay; type: functional; details: ATCC 1094, 72 h; summary of the method: as §2
[9] = tested on: Aspergillus parasiticus; test: Antifungal activity against Aspergillus parasiticus NRRL 465 after 72 hrs by broth microdilution assay; type: functional; details: NRRL 465, 72 h; summary of the method: as §2
[10] = tested on: Fusarium solani; test: Antifungal activity against Fusarium solani NRRL 13414 after 72 hrs by broth microdilution assay; type: functional; details: NRRL 13414, 72 h; summary of the method: as §2
[11] = tested on: Salmonella typhimurium; test: Mutagenicity in Salmonella typhimurium TA98 at 0.156 mg/ml after 48 hrs by AMES MPF assay in presence of Sprague-Dawley rat liver microsomal S9 fraction relative to baseline; type: toxicity, organism-based; details: salmonella enterica subsp. enterica serovar typhimurium
Summary of the method: (§3)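 Ames MPF fluctuation test with TA98/TA100. Overnight cultures (37 °C, 14–16 h) mixed with exposure medium; ±Aroclor-1254-induced rat liver S9 (final 4.5% v/v). Compounds in DMSO, 0.156–5 mg/mL. 90 min exposure at 37 °C, then indicator medium; 48 wells per concentration, 48 h at 37 °C, in triplicate. Yellow wells counted; fold induction over baseline (mean + 1 SD of zero-dose control).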

[12] = tested on: Salmonella typhimurium; test: Mutagenicity in Salmonella typhimurium TA98 at 0.3125 mg/ml after 48 hrs by AMES MPF assay in presence of Sprague-Dawley rat liver microsomal S9 fraction relative to baseline; type: toxicity, organism-based; details: salmonella enterica subsp. enterica serovar typhimurium; summary of the method: as §3
[13] = tested on: Salmonella typhimurium; test: Mutagenicity in Salmonella typhimurium TA98 at 0.625 mg/ml after 48 hrs by AMES MPF assay in presence of Sprague-Dawley rat liver microsomal S9 fraction relative to baseline; type: toxicity, organism-based; details: salmonella enterica subsp. enterica serovar typhimurium; summary of the method: as §3
[14] = tested on: Salmonella typhimurium; test: Mutagenicity in Salmonella typhimurium TA98 at 1.25 mg/ml after 48 hrs by AMES MPF assay in presence of Sprague-Dawley rat liver microsomal S9 fraction relative to baseline; type: toxicity, organism-based; details: salmonella enterica subsp. enterica serovar typhimurium; summary of the method: as §3
[15] = tested on: Salmonella typhimurium; test: Mutagenicity in Salmonella typhimurium TA98 at 2.5 mg/ml after 48 hrs by AMES MPF assay in presence of Sprague-Dawley rat liver microsomal S9 fraction relative to baseline; type: toxicity, organism-based; details: salmonella enterica subsp. enterica serovar typhimurium; summary of the method: as §3
[16] = tested on: Salmonella typhimurium; test: Mutagenicity in Salmonella typhimurium TA98 at 5 mg/ml after 48 hrs by AMES MPF assay in presence of Sprague-Dawley rat liver microsomal S9 fraction relative to baseline; type: toxicity, organism-based; details: salmonella enterica subsp. enterica serovar typhimurium; summary of the method: as §3
[17] = tested on: Salmonella typhimurium; test: Mutagenicity in Salmonella typhimurium TA98 at 0.156 mg/ml after 48 hrs by AMES MPF assay in absence of Sprague-Dawley rat liver microsomal S9 fraction relative to baseline; type: toxicity, organism-based; details: salmonella enterica subsp. enterica serovar typhimurium; summary of the method: as §3
[18] = tested on: Salmonella typhimurium; test: Mutagenicity in Salmonella typhimurium TA98 at 0.3125 mg/ml after 48 hrs by AMES MPF assay in absence of Sprague-Dawley rat liver microsomal S9 fraction relative to baseline; type: toxicity, organism-based; details: salmonella enterica subsp. enterica serovar typhimurium; summary of the method: as §3
[19] = tested on: Salmonella typhimurium; test: Mutagenicity in Salmonella typhimurium TA98 at 0.625 mg/ml after 48 hrs by AMES MPF assay in absence of Sprague-Dawley rat liver microsomal S9 fraction relative to baseline; type: toxicity, organism-based; details: salmonella enterica subsp. enterica serovar typhimurium; summary of the method: as §3
[20] = tested on: Salmonella typhimurium; test: Mutagenicity in Salmonella typhimurium TA98 at 1.25 mg/ml after 48 hrs by AMES MPF assay in absence of Sprague-Dawley rat liver microsomal S9 fraction relative to baseline; type: toxicity, organism-based; details: salmonella enterica subsp. enterica serovar typhimurium; summary of the method: as §3
[21] = tested on: Salmonella typhimurium; test: Mutagenicity in Salmonella typhimurium TA98 at 2.5 mg/ml after 48 hrs by AMES MPF assay in absence of Sprague-Dawley rat liver microsomal S9 fraction relative to baseline; type: toxicity, organism-based; details: salmonella enterica subsp. enterica serovar typhimurium; summary of the method: as §3
[22] = tested on: Salmonella typhimurium; test: Mutagenicity in Salmonella typhimurium TA98 at 5 mg/ml after 48 hrs by AMES MPF assay in absence of Sprague-Dawley rat liver microsomal S9 fraction relative to baseline; type: toxicity, organism-based; details: salmonella enterica subsp. enterica serovar typhimurium; summary of the method: as §3
[23] = tested on: Salmonella typhimurium; test: Mutagenicity in Salmonella typhimurium TA100 at 0.156 mg/ml after 48 hrs by AMES MPF assay in presence of Sprague-Dawley rat liver microsomal S9 fraction relative to baseline; type: toxicity, organism-based; details: salmonella enterica subsp. enterica serovar typhimurium; summary of the method: as §3
[24] = tested on: Salmonella typhimurium; test: Mutagenicity in Salmonella typhimurium TA100 at 0.3125 mg/ml after 48 hrs by AMES MPF assay in presence of Sprague-Dawley rat liver microsomal S9 fraction relative to baseline; type: toxicity, organism-based; details: salmonella enterica subsp. enterica serovar typhimurium; summary of the method: as §3
[25] = tested on: Salmonella typhimurium; test: Mutagenicity in Salmonella typhimurium TA100 at 0.625 mg/ml after 48 hrs by AMES MPF assay in presence of Sprague-Dawley rat liver microsomal S9 fraction relative to baseline; type: toxicity, organism-based; details: salmonella enterica subsp. enterica serovar typhimurium; summary of the method: as §3
[26] = tested on: Salmonella typhimurium; test: Mutagenicity in Salmonella typhimurium TA100 at 1.25 mg/ml after 48 hrs by AMES MPF assay in presence of Sprague-Dawley rat liver microsomal S9 fraction relative to baseline; type: toxicity, organism-based; details: salmonella enterica subsp. enterica serovar typhimurium; summary of the method: as §3
[27] = tested on: Salmonella typhimurium; test: Mutagenicity in Salmonella typhimurium TA100 at 2.5 mg/ml after 48 hrs by AMES MPF assay in presence of Sprague-Dawley rat liver microsomal S9 fraction relative to baseline; type: toxicity, organism-based; details: salmonella enterica subsp. enterica serovar typhimurium; summary of the method: as §3
[28] = tested on: Salmonella typhimurium; test: Mutagenicity in Salmonella typhimurium TA100 at 5 mg/ml after 48 hrs by AMES MPF assay in presence of Sprague-Dawley rat liver microsomal S9 fraction relative to baseline; type: toxicity, organism-based; details: salmonella enterica subsp. enterica serovar typhimurium; summary of the method: as §3
[29] = tested on: Salmonella typhimurium; test: Mutagenicity in Salmonella typhimurium TA100 at 0.156 mg/ml after 48 hrs by AMES MPF assay in absence of Sprague-Dawley rat liver microsomal S9 fraction relative to baseline; type: toxicity, organism-based; details: salmonella enterica subsp. enterica serovar typhimurium; summary of the method: as §3
[30] = tested on: Salmonella typhimurium; test: Mutagenicity in Salmonella typhimurium TA100 at 0.3125 mg/ml after 48 hrs by AMES MPF assay in absence of Sprague-Dawley rat liver microsomal S9 fraction relative to baseline; type: toxicity, organism-based; details: salmonella enterica subsp. enterica serovar typhimurium; summary of the method: as §3
[31] = tested on: Salmonella typhimurium; test: Mutagenicity in Salmonella typhimurium TA100 at 0.625 mg/ml after 48 hrs by AMES MPF assay in absence of Sprague-Dawley rat liver microsomal S9 fraction relative to baseline; type: toxicity, organism-based; details: salmonella enterica subsp. enterica serovar typhimurium; summary of the method: as §3
[32] = tested on: Salmonella typhimurium; test: Mutagenicity in Salmonella typhimurium TA100 at 1.25 mg/ml after 48 hrs by AMES MPF assay in absence of Sprague-Dawley rat liver microsomal S9 fraction relative to baseline; type: toxicity, organism-based; details: salmonella enterica subsp. enterica serovar typhimurium; summary of the method: as §3
[33] = tested on: Salmonella typhimurium; test: Mutagenicity in Salmonella typhimurium TA100 at 2.5 mg/ml after 48 hrs by AMES MPF assay in absence of Sprague-Dawley rat liver microsomal S9 fraction relative to baseline; type: toxicity, organism-based; details: salmonella enterica subsp. enterica serovar typhimurium; summary of the method: as §3
[34] = tested on: Salmonella typhimurium; test: Mutagenicity in Salmonella typhimurium TA100 at 5 mg/ml after 48 hrs by AMES MPF assay in absence of Sprague-Dawley rat liver microsomal S9 fraction relative to baseline; type: toxicity, organism-based; details: salmonella enterica subsp. enterica serovar typhimurium; summary of the method: as §3
[35] = tested on: A549; test: Antiproliferative activity against human A549 cells after 24 hrs by XTT assay; type: functional, cell-based; details: A549, 24 h
Summary of the method: (§4)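 A549 cells in RPMI and NIH/3T3 cells in DMEM, each with fetal calf serum, antibiotics and 7.5% NaHCO₃, at 37 °C, 5% CO₂. Seeded at 20,000 cells/well, 24 h, then compounds added in medium at 500–3.9 doses (final DMSO <0.1%) for 24 h. XTT read after 3 h at 480 nm (ref 680 nm). IC₅₀ by non-linear regression; triplicates; cisplatin control.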

[36] = Cytotoxicity against mouse NIH/3T3 cells after 24 hrs by XTT assay; type: cell-based; details: NIH3T3, 24 h; summary of the method: as §4

MIC [1]: 125 µg/mL (≈ 241 µM)
MIC [2]: 250 µg/mL (≈ 482 µM)
MIC [3]: 250 µg/mL (≈ 482 µM)
MIC [4]: 250 µg/mL (≈ 482 µM)
MIC [5]: 250 µg/mL (≈ 482 µM)
MIC [6]: 250 µg/mL (≈ 482 µM)
MIC [7]: 125 µg/mL (≈ 241 µM)
MIC [8]: 250 µg/mL (≈ 482 µM)
MIC [9]: 250 µg/mL (≈ 482 µM)
MIC [10]: 250 µg/mL (≈ 482 µM)
IC50 [35]: 62.5 µg/mL (≈ 120 µM)
Compound: Fc1ccc(C2CC(c3ccc(Cl)s3)=NN2c2nc(-c3ccc(Br)cc3)cs2)cc1 (stereo unspecified)
fold change (FC) [11]: 0.68
fold change (FC) [12]: 0.81
fold change (FC) [13]: 0.95
fold change (FC) [14]: 0.81
fold change (FC) [15]: 0.68
fold change (FC) [16]: 0.81
fold change (FC) [17]: 0
fold change (FC) [18]: 0.32
fold change (FC) [19]: 0
fold change (FC) [20]: 0
fold change (FC) [21]: 0
fold change (FC) [22]: 0
fold change (FC) [23]: 2.77
fold change (FC) [24]: 3.92
fold change (FC) [25]: 3.92
fold change (FC) [26]: 5.08
fold change (FC) [27]: 3.92
fold change (FC) [28]: 2.54
fold change (FC) [29]: 1
fold change (FC) [30]: 1
fold change (FC) [31]: 0.33
fold change (FC) [32]: 0
fold change (FC) [33]: 0.33
fold change (FC) [34]: 2
IC50 [36]: > 500 µg/mL

— ChEMBL document CHEMBL3407339, “A novel series of thiazolyl-pyrazoline derivatives: synthesis and evaluation of antifungal activity, cytotoxicity and genotoxicity” (Eur J Med Chem, 2015)
